# Source: PubChem (several laboratories)
# Hits are enriched below; roughly 3.8% of the tested compounds scored in any of these assays.
# CHO parental Ca = ATP-evoked calcium signal inhibitors, parental CHO, primary screen, counter-screen for OX1R antagonist project, cell-based, fluorescence, Fluo-8 calcium dye; parental CHO-K1, ATP-induced calcium, Fluo-8 fluorescence; inhibition, % at 5.6 µM; hit rate 0.63% among 330,000;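 active = inhibition above that plate's mean sample inhibition plus 3 SD, cut at about 26% in these data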;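 note: 0% = ATP-challenged DMSO wells and 100% = DMSO wells without ATP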
#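 Material – parental CHO cells · Reagent – ATP stimulus · Compound – single nominal dose of 5.6 µM per compound · Detection – Fluo-8 fluorescence · Read-out basis – percent inhibition of calcium signal · Controls – ATP-challenged DMSO wells low, unchallenged DMSO wells high · Repeats – no replicates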
# OX1R antag-1 = antagonists of human orexin 1 receptor (OX1R) | Orexin/Hypocretin receptor type 1 (Homo sapiens), O43613 | OX1R-expressing cells, FRET antagonist read-out | inhibition, % at 6.6 µM | hit rate 1.8% among 330,000 | AID 485270, 2010; in the data active = inhibition mostly above about 38%, no sharp cut-off; inactive = mostly below about 40%;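 note: 0% = agonist challenge alone and 100% = reference antagonist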
# Target sequence (O43613 whole entry, looked up): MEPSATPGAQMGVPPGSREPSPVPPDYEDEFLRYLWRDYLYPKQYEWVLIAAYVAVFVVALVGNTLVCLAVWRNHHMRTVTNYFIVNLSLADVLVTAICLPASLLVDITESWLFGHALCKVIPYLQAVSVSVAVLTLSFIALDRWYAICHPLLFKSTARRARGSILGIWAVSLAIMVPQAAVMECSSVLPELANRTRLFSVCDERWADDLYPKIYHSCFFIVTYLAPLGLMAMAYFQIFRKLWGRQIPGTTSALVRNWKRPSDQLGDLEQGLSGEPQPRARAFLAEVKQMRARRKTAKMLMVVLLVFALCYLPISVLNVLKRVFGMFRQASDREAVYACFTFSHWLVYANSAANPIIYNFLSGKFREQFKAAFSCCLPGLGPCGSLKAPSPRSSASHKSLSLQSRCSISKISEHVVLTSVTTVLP
# OX1R antag-2 = OX1R (HCRTR1) antagonists, primary screen, fluorescence, CHO/OX1R cells, Fluo-8 calcium, orexin A | Fluo-8 calcium fluorescence | inhibition, % at 5 µM | hit rate 0.43% among 330,000 | AID 434989, 2010;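 active = inhibition above its plate's threshold, mean inhibition of all tested compounds on the plate plus 3 SD, cut at about 37% in these data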;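 note: 0% = orexin A challenge wells and 100% = SB-334867-A antagonist wells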
# GPR7 antag = GPR7 receptor antagonists, primary screen, cell-based, fluorescence, single concentration | inhibition, % at 4.4 µM | AID 1861, 2009 | Neuropeptides B/W receptor type 1 (Homo sapiens), P48145 | hit rate 1.1% among 290,000 | GPR7-expressing cells, fluorescence antagonist assay; in the data active = inhibition above about 16%, passing the limit was not always enough;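 note: cells stimulated with the agonist NPW; 0% = agonist with vehicle and 100% = vehicle without agonist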
# MPTP inh = mitochondrial permeability transition pore inhibitors, primary screen, biochemical, isolated mouse mitochondria, absorbance; inhibition, % at 10 µM; hit rate 1.4% among 360,000; AID 602449, 2012; Ca2+ swelling absorbance, 30 min;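 active = inhibition of 50% or more, scaled per plate between neutral and stimulator controls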;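 note: 0% = DMSO wells given calcium and 100% = 1 mM EGTA wells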
# GPR7 antag conf = GPR7 receptor antagonists, confirmation, cell-based, fluorescence, single concentration. shares compounds with GPR7 antag. GPR7-expressing cells, calcium fluorescence antagonist mode. inhibition, % at 4.4 µM. hit rate 52% among 2,400. AID 1952, 2009; in the data active = inhibition above about 24%;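 note: stimulated with the GPR7 agonist NPW; 0% = agonist plus vehicle and 100% = vehicle alone without agonist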
# MCHR1 antag = MCHR1 antagonists in cells, counter-screen for GPR7 antagonist project, cell-based, fluorescence, human | inhibition, % at 4.4 µM | hit rate 62% among 2,400 | shares compounds with GPR7 antag | MCHR1-expressing cells, fluorescence antagonist assay; in the data active = inhibition above about 22%;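 note: 0% = vehicle with agonist and 100% = vehicle without agonist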
# * marks the source's active call; other numbers are inactive results; . = no result given.
SMILES,CHO parental Ca,OX1R antag-1,OX1R antag-2,GPR7 antag,MPTP inh,GPR7 antag conf,MCHR1 antag
CCOc1ccc(CNc2ccc(S(N)(=O)=O)cc2)cc1,6,-11,7,13,0,.,.
CC(C)CC(=O)Nc1ccc(-c2nc3ccccc3c(=O)[nH]2)cc1,-17,15,-17,-12,2,.,.
CC1CCCC(NC(=O)CNC(=S)N(Cc2ccccc2)Cc2cccs2)C1C (configuration not stated),-15,32,-21,22*,1,32*,24*
COc1cccc(C(=O)CSc2nnnn2C2CCCCC2)c1,-1,9,-17,-8,-1,.,.
COc1ccccc1NC(=O)CCCCCN1C(=O)c2cccc([N+](=O)[O-])c2C1=O,-12,29,-11,-21,1,.,.
O=C(NC1CCCCC1)C(c1ccccc1F)N(Cc1ccco1)C(=O)Cn1nnc2ccccc21 (configuration not stated),-31,21,-27,29*,0,43*,31*
CCNC(=O)NC(=O)C(C)OC(=O)c1oc2ccc(OC)cc2c1C (configuration not stated),-7,9,-15,38*,1,8,15
O=C1CCN(CCCN2CCC(=O)NC2=S)C(=S)N1,.,.,.,.,0,.,.
CC(=O)Nc1ccc(NC(=O)COC(=O)C2c3ccccc3Oc3ccccc32)cc1,.,.,.,23*,-1,3,7
COc1cc(/C=C2\SC(=S)N(C(Cc3ccccc3)C(=O)O)C2=O)ccc1O (configuration not stated),20,26,27,22*,8,9,20
Cn1c2ccccc2c(=O)c2ccc(C#Cc3ccc(N)cc3)cc21,0,31,0,-4,-1,.,.
CCN(CC)CCSc1nc2ccccc2c(=S)n1-c1ccccc1,-18,8,-15,40*,.,40*,39*
O=[N+]([O-])c1ccc(N2CCN(c3ccccc3)CC2)nc1,-5,18,1,25,1,.,.
CN1C(=O)/C(=C\c2ccc(N(C)C)cc2)OC1=S,.,.,.,44*,2,44*,52*
COCCn1c(SCC(=O)N(C)c2ccccc2)nc2c([nH]c3ccccc32)c1=O,-28,24,-16,31*,0,-19,-2
Cc1ccc(N(CC(O)Cn2c3ccccc3c3ccccc32)S(C)(=O)=O)cc1 (configuration not stated),0,31,21,24*,2,30*,45*
COc1ccc(CNCCC(c2ccccc2)c2ccc3c(c2)OCO3)cc1 (configuration not stated),10,1,11,41*,7,46*,64*
CNC(=O)/C(C#N)=C/c1c(N(Cc2ccccc2)Cc2ccccc2)nc2c(C)cccn2c1=O,-3,14,-16,39*,1,23,49*
COc1cccc(-c2c(-c3ccccc3OC)ncn2Cc2cccc(-c3ccccc3)c2)c1,.,.,.,.,0,.,.
O=C(CCNC(=O)c1ccccc1Cl)NCC(c1ccco1)N1CCCC1 (configuration not stated),-4,4,-8,.,-3,.,.
CC(C)CC(NC(=O)C1CCCCC1)C(=O)N1CCN(c2ccccn2)CC1 (configuration not stated),-22,12,-22,-8,-2,.,.
Cc1[nH]c(C)c(S(=O)(=O)NCc2ccc(Cl)cc2)c1C(=O)N1CCCC1,-15,9,2,3,0,.,.
CCOc1ccc(NC(=S)N2CCC(NC(=O)C3CCCCC3)CC2)cc1,3,14,-6,28*,0,-8,3
O=C(CSc1nnc(Cc2ccccc2)n1Cc1ccco1)NC1CCCC1,-12,10,-15,33*,-2,26*,13
CCC(=O)Nc1ccc(-c2cc3ccccc3oc2=O)cc1,-3,20,-13,0,0,.,.
SMILES,CHO parental Ca,OX1R antag-1,OX1R antag-2,GPR7 antag,MPTP inh,GPR7 antag conf,MCHR1 antag
N#CC(C#N)=C1c2cc(S(N)(=O)=O)ccc2-c2ccc(S(N)(=O)=O)cc21,.,.,.,-3,2,.,.
CC1CC(C)CN(CCCNC(=O)c2ccc3c(c2)N(Cc2ccccc2)C(=O)c2ccccc2S3=O)C1 (configuration not stated),-19,14,-16,35*,2,23,1
COCCNc1cnn(-c2ccccc2)c(=O)c1Cl,0,16,-8,24*,-1,-4,0
CC1(c2nnnn2-c2ccc3c(c2)OCCO3)CCC(=O)N1CCc1c[nH]c2ccccc12 (configuration not stated),.,.,.,.,0,.,.
CSCCCNC(=S)N1CCN(c2ccc(C(C)=O)cc2)CC1,12,24,-2,26*,-1,28*,31*
CC1(C(=O)NS(=O)(=O)c2cccc(C#N)c2)CCN1C(=O)CCc1ccccc1 (configuration not stated),.,.,.,.,-2,.,.
CCN(CCCCCN(C)C)Cc1cc2ccccc2o1,0,-2,9,3,-1,.,.
COc1ccc(/C=C(\NC(=O)c2ccccc2)C(=O)N2CCCCC2)cc1OC,-8,5,-15,-4,2,.,.
Cc1cccc(C(=O)Nc2ccc(C(=O)/C=C/c3ccncc3)cc2)c1,2,17,5,46*,4,74*,104*
N#CCCn1cc(/C=C(\C#N)c2nc3ccccc3s2)c(-c2ccc(F)cc2)n1,-4,3,-26,-1,1,.,.
Cc1ccc(OCCC(=O)OCC(=O)NC(=O)NC2CCCCC2)cc1,-12,12,-29,.,-1,.,.
CCn1c(Cc2ccccc2)nnc1SCc1ccc([N+](=O)[O-])cc1,-9,16,-22,32*,3,14,-2
CCC(=O)N/C(=N/c1nc(C)cc(C)n1)Nc1ccc(OC)cc1,-17,8,2,35*,-2,-4,17
